Publication PMC2219267 (The Journal of General Physiology, 1996)
Each block holds one compound with its values, some of them ahead of it.

Columns and labels:
[1] = molecular target: T1, band 3 (Homo sapiens, UniProt P02730); assay: 36Cl exchange flux inhibition in red blood cells, Dixon plots; format: cell-based
T1 sequence (P02730 1-911): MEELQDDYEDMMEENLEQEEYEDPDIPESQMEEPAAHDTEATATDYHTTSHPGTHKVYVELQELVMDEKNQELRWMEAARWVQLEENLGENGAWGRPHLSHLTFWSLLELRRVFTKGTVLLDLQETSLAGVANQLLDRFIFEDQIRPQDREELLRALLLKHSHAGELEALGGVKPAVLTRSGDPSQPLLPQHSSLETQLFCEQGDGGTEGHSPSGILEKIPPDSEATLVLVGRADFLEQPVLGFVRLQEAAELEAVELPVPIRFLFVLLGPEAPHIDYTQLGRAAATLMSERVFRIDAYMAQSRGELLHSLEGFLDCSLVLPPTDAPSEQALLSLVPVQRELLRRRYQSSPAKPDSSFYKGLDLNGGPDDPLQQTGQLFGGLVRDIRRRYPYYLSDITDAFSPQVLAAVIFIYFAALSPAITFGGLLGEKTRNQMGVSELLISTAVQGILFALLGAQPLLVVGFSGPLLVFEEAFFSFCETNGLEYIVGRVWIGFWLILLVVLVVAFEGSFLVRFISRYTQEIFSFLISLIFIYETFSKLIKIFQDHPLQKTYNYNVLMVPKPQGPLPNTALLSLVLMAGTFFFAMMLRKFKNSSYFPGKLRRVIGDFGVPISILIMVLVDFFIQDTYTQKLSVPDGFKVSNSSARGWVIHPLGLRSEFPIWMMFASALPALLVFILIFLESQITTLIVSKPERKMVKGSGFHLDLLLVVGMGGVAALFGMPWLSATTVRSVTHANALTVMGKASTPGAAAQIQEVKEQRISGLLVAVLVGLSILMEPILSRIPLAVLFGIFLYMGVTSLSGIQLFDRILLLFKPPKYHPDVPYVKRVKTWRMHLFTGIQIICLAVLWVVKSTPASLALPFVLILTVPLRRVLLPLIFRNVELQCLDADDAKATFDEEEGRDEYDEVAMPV

[2] = molecular target: T1, band 3; assay: 125I iodide influx into red blood cells; format: cell-based
Procedure, shortened: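 Heparinised human blood was washed three times in 150 KH (150 mM KCl, 24 mM sucrose, 20 mM Hepes, pH 7.2 at 0°C), with white cells aspirated, then held at 50% hematocrit. DIDS-treated cells received a 2 mM DIDS stock. Media mixed sucrose, KCl and KI with 5 mM buffer. Above pHo 11, cells were nystatin-loaded to 300 mM Cl-, and CAPS-buffered media were used.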

type of inhibition of Cl- flux (Lineweaver-Burk plot) ([1]; 24 mM citrate, pHo 6.8, sucrose replacing Cl-): mixed inhibition | y intercept of Dixon slope vs 1/[Clo] (citrate) ([1]; pHo 6.8): 0.00017 kg Hb·s·mmol-1·mM-1 | y intercept of Dixon slope vs 1/[Clo] (citrate) ([1]; pHo 8.0): 0.0001 kg Hb·s·mmol-1·mM-1
SMILES: O=C(O)CC(O)(CC(=O)O)C(=O)O [citrate]

I- influx in DIDS-treated cells as % of value in control cells ([2]; all pH except 11.5): less than 10% | DIDS-insensitive I- flux as % of control flux ([2]; pH 11.5, very scattered values): up to 25%
SMILES: O=S(=O)(O)c1cc(N=C=S)ccc1C=Cc1ccc(N=C=S)cc1S(=O)(=O)O [DIDS, 4,4'-diisothiocyano-stilbene-2,2'-disulfonate]

effect of buffer on anion transport or on KoI ([1]; pHo ~12, compared with data obtained without buffer): does not show any inhibitory effects
SMILES: O=S(=O)(O)CCCNC1CCCCC1 [CAPS, 3-[cyclohexylamino]-l-propanesulfonic acid]
